rRNA inh HTS = inhibits bacterial ribosomal RNA function over humanized ribosomes | E. coli WT GFP vs humanized-ribosome RFP mutants, fluorescence, 24 h; hits give low values; DMSO median 0, no signal -100 | GFP signal change (wild-type ribosome), % (no concentration beside the values) | actives 1.6% (n = 350,000);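 active means significant combined selectivity score with lowered wild-type GFP, culture density cut under 30%, mutant RFP and density less affected; inactive means any of these conditions unmet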
miR122 inh = miR-122 inhibition in Huh7 cells. actives 0.3% (n = 340,000). Huh7 miR-122 Renilla luciferase sensor, 48 h; neutral wells = 0, positive control = 100. activation (reporter increase), % at 12.5 µM;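 active means mean replicate activation score at least 90 and every replicate individually at or above 90; inconclusive means only one of the two criteria met; inactive means neither criterion met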;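 further: higher luciferase means less miR-122 activity so hits act as miR-122 inhibitors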
INS-1E GSIS act = GLuc luminescence reporter in INS-1E cells, primary screen for activators of glucose-dependent secretion of insulin; INS-1E GLuc reporter insulin secretion, 2-3 h; activation, % at 16.6 µM; actives 0.61% (n = 370,000);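 active means lowest replicate activation of at least 40%, so every replicate reaches that level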
F508del corr = CFTR F508del correction in bronchial cells | CFBE cells, YFP halide quenching; stimulated with forskolin plus potentiator P3; % fluorescence drop versus neutral controls | activity (quench increase), % at 7.58 µM | actives 0.36% (n = 350,000) | AID 720511;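 active means mean added fluorescence quench of at least 8% versus neutral control, with both replicates also reaching 8%; inconclusive means only one of the mean or replicate conditions met; inactive means mean below 8% and not both replicates reaching 8%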;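 further: cells transiently co-express mutant CFTR-F508del with the halide-sensitive YFP; corrector assay measuring rescue of mutant channel to the surface after 24 h compound exposure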
Env fusion inh = inhibitors of HIV Env-mediated cell fusion | HeLa-JRFL Env/CEM21 cell fusion, luciferase | inhibition, % at 12.3 µM | actives 1.1% (n = 360,000);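 active means mean replicate inhibition score of at least 50 and every replicate individually at or above 50; inconclusive means only one of the two criteria met; inactive means mean below 50 and not all replicates reaching 50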
Cneo AK release = causes C. neoformans cell lysis; actives 0.2% (n = 360,000); lysis activity, % at 15 µM; adenylate kinase release luminescence, 4 h; normalised: neutral wells 0, clomiphene wells 100;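 active means mean lysis activity across replicates of at least 80%, whatever share of replicates individually reach that level; inactive means mean lysis activity below 80%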
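Material – log-phase Cryptococcus neoformans yeast cells · Input – 5 × 10^6 yeast cells/mL · Medium – fresh YPD growth medium · Doses – single compound concentration per well · Timing – static 4 h at 37 °C with compound, 1 h detection · Detection – adenylate kinase release luminescence · Read-out – signal increase indicating cell lysis · Control set – Clomiphene as positive lysis control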
Of the large screens only hits and unclear results are named; the others gave an inactive call; [ ] = another dose, or the depositor's remark. Only some compounds are listed: those with a hit (about 3.1% of all), similar ones and a draw of the others.

Cc1c(/C=N/O)c2ccccn2c1C(=O)c1ccc(F)cc1	rRNA inh HTS -28
CC(C)NC(=O)N1CCCCN2[C@@H](CO)[C@H](c3ccc(C#Cc4ccccc4)cc3)[C@@H]2C1	none (no result: Env fusion inh)
COc1ccc(-c2cc(=O)oc3c(C)c(O)c(CN(C)C)cc23)cc1	Env fusion inh 73 (no result: rRNA inh HTS, INS-1E GSIS act, F508del corr)
CN(C)/N=C/c1ccc(N2CCOCC2)cc1	rRNA inh HTS -17
CN(C)C(=O)C[C@@H]1CC[C@H](NC(=O)C2CC2)[C@@H](CO)O1	none (no result: rRNA inh HTS, miR122 inh, INS-1E GSIS act)
COc1ccc(OC)c(N(CC(=O)N2CCC(C)CC2)S(=O)(=O)c2ccccc2)c1	miR122 inh 232 (no result: rRNA inh HTS, F508del corr)
C[C@H]1CN([C@@H](C)CO)C(=O)c2cc(NC(=O)CCCCCC(=O)Nc3ccccc3N)ccc2O[C@@H]1CN(C)C(=O)Nc1cccc2ccccc12	none (no result: miR122 inh, Env fusion inh, Cneo AK release)
Fc1ccc(-c2csc3ncnc(N4CCN(Cc5ccccc5)CC4)c23)cc1	rRNA inh HTS -23.1
O=C1Oc2ccccc2C(=O)/C1=C\N1CCN(c2ccccc2)CC1	rRNA inh HTS -33.1 (no result: Cneo AK release)
CN(C)CC#Cc1ccc([C@H]2[C@@H](CO)N3C(=O)CN(C(=O)c4cccnc4)C[C@@H]23)cc1	none (no result: miR122 inh, Env fusion inh, Cneo AK release)
CC(=O)Nc1nc2ccc(S(=O)(=O)N3CCCC3)cc2s1	none
C[C@@H]1CN([C@H](C)CO)C(=O)c2cc(NC(=O)CCC(F)(F)F)ccc2O[C@H]1CN(C)C(=O)Nc1ccc2c(c1)OCO2	none
O=C(Cc1ccccc1)N1CC(=O)N2[C@H](C1)[C@@H](c1ccc(C#Cc3ccccc3)cc1)[C@@H]2CO	F508del corr 8.0 (no result: miR122 inh, Env fusion inh, Cneo AK release)
CC(C)NC(=O)N(C)C[C@@H]1OCCCC[C@@H](C)Oc2ccc(NC(=O)Nc3ccc4c(c3)OCO4)cc2C(=O)N([C@@H](C)CO)C[C@H]1C	none
CN(C)S(=O)(=O)c1ccc(C(=O)Nc2nc(-c3cccs3)cs2)cc1	Env fusion inh 76
C[C@@H]1CN([C@H](C)CO)S(=O)(=O)c2ccc(-c3cccc(F)c3)cc2O[C@@H]1CN(C)S(=O)(=O)c1ccc(F)cc1	Env fusion inh 56[16.7 µM]
N#Cc1ccccc1COC(=O)c1cccc(S(=O)(=O)N2CCCC2)c1	rRNA inh HTS -29
CCN1C(=O)c2cccc3c(S(=O)(=O)Nc4ncccc4C)ccc1c23	miR122 inh 96 (no result: rRNA inh HTS, F508del corr)
O=C(c1ccc(F)cc1)N1CC(=O)N2[C@H](CO)[C@H](c3ccc(C#CC4CCCCC4)cc3)[C@H]2C1	none (no result: miR122 inh, Env fusion inh, Cneo AK release)
COc1cc(/C=N/Nc2cc(C)nc(NS(=O)(=O)c3ccc(C)cc3)n2)ccc1O	INS-1E GSIS act 45.7 (no result: miR122 inh, Cneo AK release)
C[C@@H]1CN([C@@H](C)CO)C(=O)c2cc(-c3ccccc3)cnc2O[C@H]1CN(C)C(=O)Cc1ccccn1	none
S=C(NCCc1ccccc1)NCc1cccc(Cl)c1	none (no result: F508del corr, Env fusion inh)
C=CCNC(=S)Nc1ccc(N2CCOCC2)c(S(=O)(=O)Nc2ccccc2Cl)c1	rRNA inh HTS -33.8
C/C(=N\NC(=O)CSc1nc2ccccc2s1)c1cccnc1	rRNA inh HTS -21 (no result: miR122 inh, Cneo AK release)
O=C(/C=C/c1ccccc1O)c1ccccc1	rRNA inh HTS -19 (no result: miR122 inh)
COc1ccc(NC(=O)COc2ccc(C(=O)NC3CCCc4ccccc43)cc2OC)cc1 (centres undefined)	INS-1E GSIS act 176 (no result: rRNA inh HTS, miR122 inh, F508del corr, Cneo AK release)
CCCC(=O)Nc1ccc2c(c1)OC[C@H](C)N(Cc1ccc(-c3ccccn3)cc1)C[C@@H](C)[C@H](OC)CN(C)C2=O	none (no result: Env fusion inh)
O=C(c1csc(Nc2ccccc2Cl)n1)N1CCCC1	none (no result: rRNA inh HTS, INS-1E GSIS act, F508del corr)
CC1CCN(CCCn2c(SCC(=O)Nc3ccccc3Cl)nc3ccccc3c2=O)CC1	rRNA inh HTS -33 (no result: miR122 inh, Cneo AK release)
COc1ccc2c3c([nH]c2c1)[C@@H](CO)N(S(=O)(=O)c1ccc(C)cc1)CC31CN(Cc2ccccc2)C1	none (no result: miR122 inh, Env fusion inh, Cneo AK release)
Clc1ccccc1CN(Cc1ccccc1)C(c1cccs1)c1nnnn1C1CCCC1 (centres undefined)	Env fusion inh 83 (no result: rRNA inh HTS, INS-1E GSIS act, F508del corr)
Cc1cccc(NC(=O)COc2ccc(Br)cc2/C=N/O)c1	rRNA inh HTS -44 (no result: miR122 inh, F508del corr, Cneo AK release)
Cc1cccc(N2C(=O)C(O)=C(C(=O)c3cccs3)C2c2ccc(F)cc2)n1 (centres undefined)	none
Cc1ccc(CNc2nc(NCC3CC3)nc3ccsc23)c(C)c1	none
COc1ccccc1N(C)S(=O)(=O)c1ccc(C(=O)Nc2cccc(Br)c2)cc1	rRNA inh HTS -34
CN(C)CCCNC(=O)C[C@@H]1CC[C@@H]2[C@H](COC[C@@H](O)CN2S(=O)(=O)c2ccc(Cl)cc2)O1	none
O=C(C[C@@H]1C[C@H]2c3cc(NS(=O)(=O)c4ccc(F)cc4)ccc3O[C@H]2[C@H](CO)O1)NCc1ccc(-c2ccccc2)cc1	miR122 inh 111[16.7 µM]
O=C(c1cccnc1)N1CC[C@@H]2[C@H](CO)Nc3ccc(C4=CCCCC4)cc3[C@@H]21	F508del corr 8.1 (no result: miR122 inh, Env fusion inh, Cneo AK release)
COCCOC(=O)C1=C(C)NC(=O)N(C(C)=O)C1c1ccc(Cl)cc1 (centres undefined)	INS-1E GSIS act 56 (no result: rRNA inh HTS, miR122 inh, F508del corr)
COc1ccc(C#Cc2cnc3c(c2)C(=O)N([C@@H](C)CO)C[C@H](C)[C@@H](CN(C)C(=O)CN(C)C)O3)cc1	none
COc1ccc([C@H]2CC(=O)C=C(c3ccc(C(=O)O)cc3)C2)cc1OC	INS-1E GSIS act 91
Fc1ccc(CN2CCN(c3ncnc4scc(-c5ccccc5)c34)CC2)cc1	none
C[C@@H]1CN([C@@H](C)CO)C(=O)c2cc(C#CCc3ccccc3)cnc2O[C@@H]1CN(C)Cc1ccccc1	none (no result: miR122 inh, Env fusion inh, Cneo AK release)
CCOc1ccc(CCNC(=O)COC(=O)Cn2nc(C)c([N+](=O)[O-])c2C)cc1OCC	INS-1E GSIS act 55.9 (no result: Env fusion inh)
C[C@@H]1CCCCO[C@H](CN(C)Cc2ccc3c(c2)OCO3)[C@H](C)CN([C@H](C)CO)C(=O)c2cc(NS(=O)(=O)c3ccccc3)ccc2O1	none
CCCC(=O)N1CC2(C1)CN(C(=O)C1CCOCC1)[C@H](CO)c1[nH]c3cc(OC)ccc3c12	none (no result: miR122 inh, Env fusion inh, Cneo AK release)
O=C(c1cc(=O)c2ccccc2o1)N1CCN(c2cccc(Cl)c2)CC1	rRNA inh HTS -30 (no result: miR122 inh, Cneo AK release)
C=CCSc1cc(C)nc2c(-c3ccc(Cl)cc3)c(C)nn12	none (no result: INS-1E GSIS act, Env fusion inh)
Cc1ccccc1C(=O)NC(CC(C)C)C(=O)Nc1ccc(S(N)(=O)=O)cc1 (centres undefined)	rRNA inh HTS -24 (no result: Cneo AK release)
CSc1nsc(NN)n1	rRNA inh HTS -33 (no result: INS-1E GSIS act)
CCCCCCCCCCCCCCCC(=O)Nc1ccn(C2OC(CO)C(O)C2O)c(=O)n1 (centres undefined)	none (no result: rRNA inh HTS, miR122 inh, INS-1E GSIS act, Cneo AK release)
COc1ccc(CCNC(=O)CN2C(=O)NC(Cc3c[nH]c4ccccc34)C2=O)cc1 (centres undefined)	none
COc1ccccc1N(C)S(=O)(=O)c1ccc(C(=O)Nc2nccs2)cc1	F508del corr 27 (no result: Env fusion inh)
COCC(C)n1c(SCC(=O)N2CC(=O)Nc3ccccc32)nc2ccccc2c1=O (centres undefined)	F508del corr 15 (no result: miR122 inh, Env fusion inh)
CCN(CC)C(=O)CC(c1ccc(N(C)C)cc1)c1c(OC)cc(OC)c2ccc(=O)oc12 (centres undefined)	none
COc1ccc(S(=O)(=O)N2CC[C@@H]3[C@@H](CO)Nc4ccc(-c5ccc(C#N)cc5)cc4[C@@H]32)cc1	F508del corr 9.7 (no result: Env fusion inh)
CCCCCc1cc(=O)oc2c(C(CCN3CCCC(C)C3)c3ccc(OC)cc3)c(OC)cc(OC)c12 (centres undefined)	rRNA inh HTS -37, INS-1E GSIS act 339
